Screening data as filed in PubChem.
HIV Env fusion = HIV envelope-mediated fusion inhibition | HeLa-JRFL Env/CEM21 cell fusion, luciferase | inhibition, % at 12.3 µM | 360,000 compounds, 1.1% hits | AID 651610;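 active = mean replicate inhibition score of at least 50 and every replicate individually at or above 50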;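 note: 0% = plate neutral controls and 100% = maraviroc near 300 nM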
GSIS activator = GLuc luminescence reporter in INS-1E cells, primary screen for activators of glucose-dependent secretion of insulin; INS-1E GLuc reporter insulin secretion, 2-3 h; activation, % at 16.6 µM; 370,000 compounds, 0.61% hits; AID 743287;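 active = lowest replicate activation of at least 40%, so every replicate reaches that level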;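 note: 0% = median of neutral control wells and 100% = median of IBMX positive control wells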
PDI inh = blocks human protein disulfide isomerase activity; P07237; PDI insulin aggregation turbidity, A650, 90 min; inhibition, % at 10 µM; 350,000 compounds, 0.052% hits; AID 588391;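 active = mean inhibition across replicates of 30% or more, whatever share of single replicates reach that level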
ERp5 block = ERp5 (human) disulfide isomerase inhibition | inhibition, % at 9.99 µM | 350,000 compounds, 0.05% hits | ERp5 insulin aggregation, absorbance 650 nm, 90 min | Q15084 | AID 651711;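 active = mean replicate inhibition above about 25%, with every replicate also reaching it, limit read from the data, passing the limit was not always enough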
Target sequence (Q15084 whole entry, looked up): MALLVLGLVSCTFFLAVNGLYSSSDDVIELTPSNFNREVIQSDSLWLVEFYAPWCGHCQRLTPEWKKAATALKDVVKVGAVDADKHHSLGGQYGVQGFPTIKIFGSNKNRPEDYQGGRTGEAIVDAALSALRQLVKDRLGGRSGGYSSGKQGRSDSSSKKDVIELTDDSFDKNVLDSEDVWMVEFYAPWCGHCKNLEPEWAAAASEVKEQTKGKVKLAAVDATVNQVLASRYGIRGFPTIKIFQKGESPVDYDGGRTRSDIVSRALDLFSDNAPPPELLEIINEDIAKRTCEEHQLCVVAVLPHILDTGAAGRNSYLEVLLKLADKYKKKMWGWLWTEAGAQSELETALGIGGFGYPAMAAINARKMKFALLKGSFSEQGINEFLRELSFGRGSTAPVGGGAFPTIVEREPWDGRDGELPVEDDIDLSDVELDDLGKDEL
FN deposition inh = fibronectin deposition inhibition | AH1F fibroblasts, Alexa488-fibronectin deposition fluorescence, overnight | 350,000 compounds, 0.086% hits | inhibition, % at 12.6 µM | AID 743247;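 active = mean inhibition across replicates of 30% or more, regardless of how many single replicates reach that level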;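 note: positive control wells lacked labelled fibronectin entirely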
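Material – AH1F fibroblast monolayer, labelled fibronectin deposition · Reagent – labelled fibronectin 24 nM · Timing – 1 h adhesion, overnight exposure · Measured by – fluorescence at 485 nm excitation, 525 nm emission · Read-out – inhibition of fibronectin deposition signal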
Starred values were filed as active, the others as inactive; ? = inconclusive; · = no result given; [ ] = dose if it differs, or a comment. The list is not random: actives were taken first. Their share in the collection is about 1.4%.

SMILES | HIV Env fusion | GSIS activator | PDI inh | ERp5 block | FN deposition inh
O=C(c1ccccc1)N(CCCn1ccnc1)C(c1ccccc1)c1nc2ccccc2[nH]1 (stereo not given) | -33.5 | -15.4 | · | -1.6 | -1.1
CO[C@@H]1CN(C)C(=O)c2cc(NC(=O)C3CC3)ccc2OC[C@H](C)N(Cc2ccncc2)C[C@@H]1C | · | -5.8 | · | -0.3 | 1.0
CCCN1[C@H](C(=O)N[C@@H](C)c2ccccc2)[C@@H](CO)[C@@H]2Cn3c(ccc(-c4ccc(F)cc4)c3=O)[C@@H]21 | · | -14.3 | · | -0.2 | ·
C[C@H]1CN([C@@H](C)CO)C(=O)c2cccc(NC(=O)C3CCCCC3)c2O[C@H]1CN(C)C(=O)Nc1ccc(F)cc1 | · | -11.5 | · | -0.3 | 1.9
COC(=O)C1C(=O)NC(SC)=C(C#N)C1c1ccccc1 (stereo not given) | · | 40.0* | 0.2 | · | ·
Cc1nc(CN2CCN(C(=O)NC3(c4ccccc4)CC3)CC2)cs1 | · | 3.0 | 1.5 | · | ·
CCn1c(SCC(=O)OC)nc2sc3c(c2c1=O)CC(C)(C)OC3 | 11.1 | 74.3* | -1.5 | -5.9 | -5.3
COc1ccc(-c2ccc3oc(-c4ccc(OC)cc4)c(C#CCCO)c3c2)cc1 | -2.9 | 66.6* | 14.7 | 3.1 | 1.0
O=C(NC1CCCCC1)C(c1cccs1)N(Cc1cccs1)C(=O)c1cccs1 (stereo not given) | 93.9* | · | 6.9 | · | -11.5
COc1ccc(Cl)cc1C(=O)NNC(=O)c1cccc(S(=O)(=O)N(C)C)c1 | -15.3 | -1.6 | 7.1 | · | 30.7*
COC(=O)C1=C(C)N(Cc2ccc(Cl)cc2)C(=S)NC1c1ccc(Br)cc1 (stereo not given) | 55.7* | 11.9 | · | -14.9 | 2.3
CN(C)N=Nc1nc[nH]c1C(N)=O | 38.3 | -13.4 | -18.1 | -8.4 | -4.0
COc1ccc(NC(=O)Nc2ccc3c(c2)CC(=O)N([C@@H](C)CO)C[C@@H](C)[C@H](CN(C)C(=O)Nc2ccc(C(F)(F)F)cc2)O3)cc1 | 11.0[16.7 µM] | 5.8 | · | · | ·
CCC(C)c1ccccc1OCCn1ccnc1 (stereo not given) | -3.0 | 47.8* | 0.9 | · | 8.2
Cc1cc(Br)cc(Cl)c1OC(=O)c1cnccn1 | -11.4 | 5.1 | 7.1 | 0.3 | 6.2
Cn1c(CN2CCCCC2)nc2cc(NC(=O)c3ccc(Cl)cc3)ccc21 | 78.5* | -6.7 | 4.5 | · | -2.2
CN1CCC(N(C)S(=O)(=O)c2ccc(NC(=O)COc3cccc(Cl)c3)cc2)CC1 | -16.2 | 63.6* | -1.4 | -10.9 | 3.4
COc1cccc(CNC(=O)c2cccnc2Sc2ccccc2)c1 | -19.3 | 48.3* | -31.3 | -2.6 | 1.0
C[C@@H]1CN([C@@H](C)CO)C(=O)c2cc(-c3ccccc3)cnc2O[C@@H]1CN(C)C(=O)c1cccc(F)c1 | 14.0[16.7 µM] | 1.8 | · | · | 18.8
CCCn1cc(SCC(=O)NCc2ccc3c(c2)OCO3)c2ccccc21 | -36.3 | -14.2 | · | 4.9 | 1.6
CN1C(=O)c2cc(NC(=O)C3CCCC3)ccc2OC[C@@H]2O[C@@H](CC(=O)O)CC[C@@H]21 | · | 7.5 | · | -1.6 | 2.6
Cc1ccc2c(c1)c1c3n2CCN(CC(N)=O)C3CCC1 (stereo not given) | 81.0* | -7.3 | 9.7 | 3.5 | 14.8
COc1cc(S(=O)(=O)N(CCc2ccccc2)Cc2cccs2)ccc1-n1cnnn1 | ? | 24.9 | -3.4 | · | -1.7
CC(C)(C)c1ccc(OCC(=O)Nc2ccc(-c3nc4cccnc4o3)cc2)cc1 | · | 105.7* | -2.1 | · | ·
Cc1cccc(N(Cc2ccccc2)C(=O)CCl)c1 | 25.1 | 97.2* | -2.4 | -6.0 | ·
SMILES | HIV Env fusion | GSIS activator | PDI inh | ERp5 block | FN deposition inh
CCCN(C)C[C@@H]1OCCCC[C@@H](C)Oc2ccc(NC(=O)Nc3c(C)noc3C)cc2C(=O)N([C@H](C)CO)C[C@@H]1C | 1.0[16.7 µM] | 18.1 | · | · | ·
CCc1cc2c(COC(=O)c3cccc(NS(C)(=O)=O)c3)cc(=O)oc2cc1O | -8.4 | 65.3* | -1.6 | 3.8 | 12.3
C[C@H]1CN([C@@H](C)CO)S(=O)(=O)c2ccc(Br)cc2O[C@H]1CN(C)Cc1ccc(F)cc1 | 70.9*[16.7 µM] | -7.9 | -1.4 | 2.5 | 6.4
CCCNC(=O)C[C@H]1CC[C@@H]2[C@@H](COc3ccc(NC(=O)c4cccc(C(F)(F)F)c4)cc3C(=O)N2C)O1 | 64.9*[16.7 µM] | -2.6 | · | 2.6 | -19.1
O=C(C1CCOCC1)N1CC(=O)N2[C@H](C1)[C@H](c1ccc(C#CCc3ccccc3)cc1)[C@@H]2CO | · | -3.7 | · | 3.6 | -15.0
NC(=O)C1CCN(C(=O)c2cc3ccccc3cc2O)CC1 | 63.4* | 11.1 | -1.6 | -3.1 | -6.4
CNC[C@H]1Oc2ccc(NC(=O)CCN3CCOCC3)cc2C(=O)N([C@@H](C)CO)C[C@@H]1C | 14.0[16.7 µM] | 11.5 | · | · | -8.3
COc1ccc(-c2cnc(N)nc2-c2ccc(OCc3ccccc3)cc2O)cc1 | 11.6 | 5.3 | -2.3 | -2.6 | -7.7
CCOc1ccc(/C=N/NS(=O)(=O)c2ccc(C)cc2)cc1OC | 4.6 | 36.1 | 2.4 | 3.2 | 1.4
Cc1cc(Cl)ccc1C(=O)C1CCCN(C(=O)c2n[nH]c3c2CCCC3)C1 (stereo not given) | 22.4 | -16.4 | 7.5 | 2.4 | 4.0
Cc1cc(NC2CCCCC2)nc(NCc2ccccc2)n1 | 53.7* | -23.8 | -1.5 | 3.0 | 11.9
Cc1ccc(Cl)cc1NC1=C/C(=N\S(=O)(=O)c2cccs2)c2ccccc2C1=O | 112.3* | -4.2 | -1.2 | -0.8 | ·
CCC(=O)Nc1ccc2c(c1)OC[C@@H](C)N(C(=O)CC1CC1)C[C@@H](C)[C@@H](OC)CN(C)C2=O | · | -6.3 | · | -2.0 | 6.5
O=C([C@H]1[C@H](CO)[C@H]2Cn3c(ccc(-c4cccnc4)c3=O)[C@H]2N1CCC(F)(F)F)N1CCOCC1 | -2.9[16.7 µM] | 3.6 | · | -1.5 | ·
CCCC(C)(C)C(=O)N1CCC1(C)C(=O)NS(=O)(=O)c1ccc(Cl)cc1 (stereo not given) | 3.8 | 42.2* | -4.8 | 3.5 | 1.9
COc1cccc(C(=O)c2cc3cc(Cl)ccc3[nH]2)c1 | -24.6 | -2.4 | -0.8 | -2.4 | 6.0
CCCOc1ccc(C(F)(F)F)cc1NC(=O)CCc1c(C)noc1C | 98.5* | -4.1 | -3.1 | -5.4 | 0.6
CCOc1ccc(C(=O)NCC(=O)Nc2cc(C)ccn2)cc1OCC | · | 44.3* | -6.7 | 2.1 | 2.8
CCc1nc2ccc(C(=O)NCCCN3CCCC3=O)cn2c1N(C)CCC(C)C | 17.0 | 0.1 | -6.7 | 4.9 | 1.2
COC(=O)C[C@@H]1C[C@H]2c3cc(NS(=O)(=O)c4cccc(OC)c4)ccc3O[C@H]2[C@@H](CO)O1 | 59.6*[16.7 µM] | 6.7 | · | 5.8 | ·
C/C=C/Cn1c(Br)nc2c1c(=O)[nH]c(=O)n2C | · | 64.9* | 4.9 | 0.1 | ·
